Measured values reported in ChEMBL document CHEMBL2146366, “Discovery of microsomal triglyceride transfer protein (MTP) inhibitors with potential for decreased active metabolite load compared to dirlotapide” (Bioorg Med Chem Lett, 2011).
Active and inactive are the calls of the source. The rule behind the calls is not given here.

What was measured:
Rattus norvegicus [1] = assay: Antiobesity activity in high fat diet-induced obese Sprague-Dawley rat assessed as reduction of food intake at 10 mg/kg, po administered with 25% SDD formulation daily for 3 days relative to control; format: functional; design: scale not given: the % may be the effect or the level left
How it was run: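 Three-day oral dosing study in male Sprague–Dawley rats (~300 g, n = 5 per group) fed a high-fat diet (45% kcal from fat). Animals received daily gavage doses 1.5 h before the dark cycle. Compound was given as a spray-dried dispersion made by spray drying compound with hydroxypropylmethylcellulose acetate succinate. Food intake was recorded during dosing and liver TG measured afterwards, both against vehicle.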

Rattus norvegicus [2] = assay: Antiobesity activity in high fat diet-induced obese Sprague-Dawley rat assessed as reduction of food intake at 1 mg/kg, po administered daily for 3 days relative to dirlotapide; format: functional; design: scale not given: the % may be the effect or the level left
How it was run: (§1)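 Male Sprague–Dawley rats (~300 g, n = 5 per group) were acclimatized for seven days to a high-fat diet (45% kcal from fat). They received three consecutive daily oral gavage doses 1.5 h before the dark cycle. Vehicle was SEDDS:H2O 10:90, with SEDDS made of Miglyol 812 10%, triacetin 30%, polysorbate 80 20% and Capmul MCM 30%. Food intake was recorded during dosing, and liver TG was measured afterwards, both against vehicle.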

Rattus norvegicus [3] = assay: Antiobesity activity in po dosed high fat diet-induced obese Sprague-Dawley rat assessed as reduction of food intake administered daily for 3 days; format: functional; details: 72 h, read-out: MED; how it was run: as §1
Canis familiaris [4] = assay: Drug metabolism in beagle dog assessed as formation of N-(2-((4-fluorobenzyl)(methyl)amino)-2-oxo-1-phenylethyl)-2-(4'-(1-hydroxy-2-methylpropan-2-yl)biphenyl-2-ylcarboxamido)quinoline-6-carboxamide at 2.5 mg/kg, po administered as single dose; format: ADME, organism-based, Canis lupus familiaris; design: dose 2.5 mg/kg, route oral; details: in vivo
Rattus norvegicus [5] = assay: Antiobesity activity in high fat diet-induced obese Sprague-Dawley rat assessed as reduction of triglyceride accumulation in liver at 10 mg/kg, po qd for 7 days relative to control; format: functional; design: scale not given: the % may be the effect or the level left
How it was run: (§2)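 Seven-day rat study: once-daily oral dosing at 3, 10 or 30 mg/kg, with 1, 3 and 100 mg/kg also used for one series. Compounds were given as spray-dried dispersions in hydroxypropylmethylcellulose acetate succinate. Food intake, body weight, liver TG and serum ALT were measured against vehicle. Systemic exposure was reported as AUC (ng h/mL). Significance versus vehicle was set at P ≤ 0.05.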

Rattus norvegicus [6] = assay: Drug metabolism in rat assessed as formation of N-(2-((4-fluorobenzyl)(methyl)amino)-2-oxo-1-phenylethyl)-2-(4'-(1-hydroxy-2-methylpropan-2-yl)biphenyl-2-ylcarboxamido)quinoline-6-carboxamide at 30 mg/kg, po administered as single dose; format: ADME, organism-based; design: dose 30 mg/kg, route oral; details: in vivo
Rattus norvegicus [7] = assay: Drug metabolism in rat assessed as formation of 2-(2'-(6-(2-((4-fluorobenzyl)(methyl)amino)-2-oxo-1-phenylethylcarbamoyl)quinolin-2-ylcarbamoyl)biphenyl-4-yl)-2-methylpropanoic acid at 30 mg/kg, po administered as single dose; format: ADME, organism-based; design: dose 30 mg/kg, route oral; details: in vivo
Rattus norvegicus [8] = assay: Antiobesity activity in high fat diet-induced obese Sprague-Dawley rat assessed as reduction in body weight at 10 mg/kg, po administered daily for 3 days relative to dirlotapide; format: functional; design: scale not given: the % may be the effect or the level left
Rattus norvegicus [9] = assay: Antiobesity activity in high fat diet-induced obese Sprague-Dawley rat assessed as reduction in body weight at 100 mg/kg, po administered daily for 3 days relative to dirlotapide; format: functional; design: scale not given: the % may be the effect or the level left
Rattus norvegicus [10] = assay: Antiobesity activity in high fat diet-induced obese Sprague-Dawley rat assessed as reduction in body weight at 30 mg/kg, po administered daily for 3 days relative to control; format: functional; design: scale not given: the % may be the effect or the level left
Canis familiaris [11] = assay: Drug metabolism in beagle dog assessed as formation of 2-(2'-(6-(2-((4-fluorobenzyl)(methyl)amino)-2-oxo-1-phenylethylcarbamoyl)quinolin-2-ylcarbamoyl)biphenyl-4-yl)-2-methylpropanoic acid at 2.5 mg/kg, po administered as single dose; format: ADME, organism-based, Canis lupus familiaris; design: dose 2.5 mg/kg, route oral; details: in vivo
Rattus norvegicus [12] = assay: Toxicity in high fat diet-induced obese Sprague-Dawley rat assessed as change in serum ALT level at 10 mg/kg, po qd for 7 days relative to control; format: organism-based; design: dose 10 mg/kg, route oral; details: in vivo, 168 h
How it was run: (§3)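 Seven-day study in high-fat-diet rats. Compound was given once daily by mouth as a spray-dried dispersion, with vehicle controls. Serum ALT was measured alongside food intake, body weight, liver TG and systemic exposure (AUC). ALT is expressed as % change versus vehicle, with significance set at P ≤ 0.05.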

Rattus norvegicus [13] = assay: Antiobesity activity in high fat diet-induced obese Sprague-Dawley rat assessed as reduction in body weight at 3 mg/kg, po administered daily for 3 days relative to dirlotapide; format: functional; design: scale not given: the % may be the effect or the level left
[14] = AUC in high fat diet-induced obese Sprague-Dawley rat at 3 mg/kg, po qd for 7 days; format: ADME, organism-based; design: dose 3 mg/kg, route oral; details: plasma; how it was run: as §2
Rattus norvegicus [15] = assay: Toxicity in high fat diet-induced obese Sprague-Dawley rat assessed as change in serum ALT level at 30 mg/kg, po qd for 7 days relative to control; format: organism-based; design: dose 30 mg/kg, route oral; details: in vivo, 168 h; how it was run: as §3
Rattus norvegicus [16] = assay: Drug metabolism in rat assessed as formation of 2-(4'-tert-butylbiphenyl-2-ylcarboxamido)-N-(2-(methylamino)-2-oxo-1-phenylethyl)quinoline-6-carboxamide at 30 mg/kg, po administered as single dose; format: ADME, organism-based; design: dose 30 mg/kg, route oral; details: in vivo
Rattus norvegicus [17] = assay: Antiobesity activity in high fat diet-induced obese Sprague-Dawley rat assessed as reduction in body weight at 10 mg/kg, po administered with 25% SDD formulation daily for 3 days relative to control; format: functional; design: scale not given: the % may be the effect or the level left
Rattus norvegicus [18] = assay: Antiobesity activity in high fat diet-induced obese Sprague-Dawley rat assessed as reduction in body weight at 1 mg/kg, po administered daily for 3 days relative to dirlotapide; format: functional; design: scale not given: the % may be the effect or the level left
Rattus norvegicus [19] = assay: Antiobesity activity in high fat diet-induced obese Sprague-Dawley rat assessed as reduction in body weight at 30 mg/kg, po administered daily for 3 days relative to dirlotapide; format: functional; design: scale not given: the % may be the effect or the level left
Rattus norvegicus [20] = assay: Antiobesity activity in po dosed high fat diet-induced obese Sprague-Dawley rat assessed as reduction of reduction of triglyceride accumulation in liver administered daily for 3 days; format: functional; details: 72 h, read-out: MED
How it was run: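 Male Sprague–Dawley rats (about 300 g; n = 5 per group) were acclimatized for seven days to a high-fat diet (45% kcal from fat). They received three consecutive daily oral gavage doses in SEDDS:H₂O 10:90 vehicle 1.5 h before the dark cycle. Food intake was recorded, and liver TG was then measured against the vehicle group.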

Rattus norvegicus [21] = assay: Antiobesity activity in high fat diet-induced obese Sprague-Dawley rat assessed as reduction of triglyceride accumulation in liver at 10 mg/kg, po administered daily for 3 days relative to control; format: functional; how it was run: as §1

CN(Cc1ccc(F)cc1)C(=O)[C@@H](NC(=O)c1ccc2nc(NC(=O)c3ccccc3-c3ccc(C(C)(C)C)cc3)ccc2c1)c1ccccc1
Activity (Rattus norvegicus [1]): 33% | Activity (Rattus norvegicus [2]): 5% | minimal effective dose (Rattus norvegicus [3]): 3 mg/kg | Drug metabolism (Canis familiaris [4]): Active | Activity (Rattus norvegicus [5]): 219% | Drug metabolism (Rattus norvegicus [6]): Active | Drug metabolism (Rattus norvegicus [7]): Active | Activity (Rattus norvegicus [8]): 97% | Activity (Rattus norvegicus [9]): 75% | Activity (Rattus norvegicus [10]): 89% | Drug metabolism (Canis familiaris [11]): Active | Activity (Rattus norvegicus [12]): 143% | Activity (Rattus norvegicus [13]): 10% | AUC at 168 h [14]: 12 ng·h/mL | Activity (Rattus norvegicus [15]): 237% | Drug metabolism (Rattus norvegicus [16]): Active | Activity (Rattus norvegicus [17]): 96% | Activity (Rattus norvegicus [18]): 25% | Activity (Rattus norvegicus [19]): 75% | minimal effective dose (Rattus norvegicus [20]): 3 mg/kg | Activity (Rattus norvegicus [21]): inactive
